In article PMC7114883 (ACS Omega, 2020):
In brackets after ≈: the same amount, converted by molar mass. Where two headings read alike, the source gives them in different places.

Columns and labels:
P. falciparum NF54 [1] = assay: In vitro antiplasmodium assay; format: cell-based, Plasmodium falciparum; settings: for in vitro antiplasmodium activity (in words): authors' Pf assays
[2] = Microsomal metabolic stability, rat liver microsomes; format: in vitro ADME; settings: pH 7.4
Procedure, shortened: (§1)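 Test compound at 0.1 μM incubated at 37 °C, in duplicate, with liver microsomes (mouse, rat or pooled human; final protein 0.4 mg/mL) in 0.1 M phosphate buffer pH 7.4, with and without 1 mM NADPH. Quenched with ice-cold acetonitrile containing internal standard, centrifuged, and supernatant analysed by LC–MS/MS. Parent remaining after 30 min expressed as percent.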

[3] = Microsomal metabolic stability, mouse liver microsomes; format: in vitro ADME; settings: pH 7.4
Procedure, shortened: as §1

[4] = Microsomal metabolic stability, human liver microsomes; format: in vitro ADME; settings: pooled human liver microsomes, pH 7.4
Procedure, shortened: as §1

hERG channel = hERG channel (Homo sapiens, UniProt Q12809); assay: hERG channel inhibition; format: biochemical
Sequence of hERG channel (Q12809 whole entry): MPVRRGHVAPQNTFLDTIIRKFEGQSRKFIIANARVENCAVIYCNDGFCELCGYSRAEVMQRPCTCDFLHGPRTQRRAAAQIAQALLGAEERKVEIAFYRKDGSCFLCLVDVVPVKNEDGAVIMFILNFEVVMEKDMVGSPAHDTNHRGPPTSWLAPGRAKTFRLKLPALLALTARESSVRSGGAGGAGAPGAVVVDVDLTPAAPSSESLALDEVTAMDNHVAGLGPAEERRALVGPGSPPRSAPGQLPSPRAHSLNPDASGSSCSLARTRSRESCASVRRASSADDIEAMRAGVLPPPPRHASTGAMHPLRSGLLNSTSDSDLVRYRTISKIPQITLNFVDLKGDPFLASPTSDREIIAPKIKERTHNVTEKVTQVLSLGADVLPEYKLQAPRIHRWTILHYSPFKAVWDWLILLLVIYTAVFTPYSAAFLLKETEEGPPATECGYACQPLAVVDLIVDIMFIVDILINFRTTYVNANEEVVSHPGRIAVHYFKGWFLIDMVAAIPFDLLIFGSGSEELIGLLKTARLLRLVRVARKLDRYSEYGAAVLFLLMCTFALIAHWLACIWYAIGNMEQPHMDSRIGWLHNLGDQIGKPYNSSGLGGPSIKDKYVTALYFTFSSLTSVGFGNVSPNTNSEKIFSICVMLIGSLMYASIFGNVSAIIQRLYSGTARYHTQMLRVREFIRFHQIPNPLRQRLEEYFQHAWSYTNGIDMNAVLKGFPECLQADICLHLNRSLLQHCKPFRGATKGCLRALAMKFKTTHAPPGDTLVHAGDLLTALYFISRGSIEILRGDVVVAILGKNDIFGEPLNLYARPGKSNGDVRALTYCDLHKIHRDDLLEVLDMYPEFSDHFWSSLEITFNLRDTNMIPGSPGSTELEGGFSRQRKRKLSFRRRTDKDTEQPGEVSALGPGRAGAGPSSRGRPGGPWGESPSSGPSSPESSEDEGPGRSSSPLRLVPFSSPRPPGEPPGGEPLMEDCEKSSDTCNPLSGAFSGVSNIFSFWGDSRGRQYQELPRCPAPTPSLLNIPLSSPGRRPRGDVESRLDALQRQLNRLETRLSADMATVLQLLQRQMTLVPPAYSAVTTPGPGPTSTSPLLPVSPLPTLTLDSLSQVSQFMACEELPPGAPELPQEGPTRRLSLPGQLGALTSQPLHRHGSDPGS

P. falciparum NF54 [5] = settings: read-out: IC50 PfNF54; reference drugs; ref Singh et al. 33; cited from earlier work
P. falciparum K1 [6] = settings: read-out: IC50 PfK1; reference drugs; ref Singh et al. 33; cited from earlier work
[7] = Aqueous solubility, miniaturized shake flask method; format: physicochemical; settings: aqueous solution, 25 °C, thermodynamic from solid
P. falciparum K1 [8] = assay: In vitro antiplasmodium assay; format: cell-based; settings: Plasmodium falciparum, K1, read-out: IC50 PfK1
[9] = P. berghei mouse model efficacy; format: in vivo, Plasmodium berghei (NMRI mice); settings: female, NMRI, plasma, po, 100 mg/kg
[10] = Pharmacokinetic studies in rats; format: in vivo; settings: rat, plasma, iv, 1 mg/kg
[11] = PAMPA parallel artificial membrane permeability assay; format: in vitro ADME; settings: fraction absorbed
Solubility at pH 6.8 = format: physicochemical; settings: pH 6.8, aqueous buffer
[12] = P. falciparum SCID mouse model efficacy; format: in vivo, Plasmodium falciparum (NOD-scid IL-2Rγnull mice); settings: female, NOD-scid IL-2Rγnull, plasma, po, 25 mg/kg
[13] = system: Chinese hamster ovarian (CHO) cell line; assay: Cytotoxicity MTT assay; format: cell-based; settings: CHO cells, relative to 4-unsubstituted compound 3
[14] = system: Chinese hamster ovarian (CHO) cell line; settings: read-out: IC50 (CHO); reference drug; ref Singh et al. 33; cited from earlier work
[15] = In vitro metabolic stability in human liver microsomes; format: in vitro ADME
[16] = In vitro metabolic stability in mouse liver microsomes; format: in vitro ADME
P. falciparum NF54 [17] = assay: Pf NF54 activity determined at NITD; format: cell-based; settings: Plasmodium falciparum, NF54, read-out: IC50 PfNF54
[18] = Plasmodium falciparum, NF54, read-out: IC50 PfNF54, drug-sensitive NF54 strain, mean of ≥2 independent experiments
[19] = read-out: IC50 PfNF54, drug-sensitive NF54 strain, mean of ≥2 independent experiments

| IC50 (P. falciparum NF54 [1]; [18]) [nM] | remaining at 0.5 h, 0.1 μM [2] [%] | remaining at 0.5 h, 0.1 μM [3] [%] | remaining at 0.5 h, 0.1 μM [4] [%] | Compound | in vitro antiplasmodium activity (in words) (P. falciparum NF54 [1]) | IC50 (hERG channel) [nM] | also measured |
| --- | --- | --- | --- | --- | --- | --- | --- |
| > 10000 | – | – | – | Cc1ccc(C(=O)N2CCN(c3nc4cc(Cl)ccc4n3Cc3ccccc3)CC2)cc1 [Compound 23] | completely inactive | – | – |
| – | 89.8 | 94 | 88.2 | Brc1ccc2c(c1)nc(N1CCNCC1)n2Cc1ccccc1 [Compound 16b, 1-Benzyl-5-bromo-2-(piperazin-1-yl)-1H-benzo[d]imidazole] | – | 30 | IC50 (P. falciparum NF54 [1]; [19]): 42.4 nM |
| – | 36.5 | 31.3 | 23.2 | C[C@@H]1CN(c2nc3cc(Cl)ccc3n2Cc2ccccc2)C[C@H](C)N1 [Compound 27] | – | 17 | – |
| > 1000 | – | – | – | Cl.Clc1ccc2c(c1)nc(N1CCNCC1)n2CCc1ccccc1 [Compound 16g, 5-Chloro-1-phenethyl-2-(piperazin-1-yl)-1H-benzo[d]imidazole Hydrochloride] | inactive | – | – |
| – | – | – | – | CCN(CC)CCCC(C)Nc1ccnc2cc(Cl)ccc12 (stereo not shown) [Chloroquine] | – | – | IC50 (P. falciparum NF54 [5]): 16 nM; IC50 (P. falciparum K1 [6]): 194 nM |
| > 1000 | – | – | – | c1ccc(Cn2c(N3CCNCC3)nc3cnccc32)cc1 [Compound 57b] | inactive | – | – |
| – | 97 | 98.6 | 99.4 | NCCCNc1nc2cc(Br)ccc2n1Cc1ccccc1 [Compound 41, N^1-(1-Benzyl-5-bromo-1H-benzo[d]imidazol-2-yl)propane-1,3-diamine] | – | – | – |
| – | – | – | – | COC(=O)c1ccc2c(c1)nc(C1CCNCC1)n2Cc1ccccc1 [Compound 46d] | inactive | – | – |
| > 1000 | – | – | – | CC(=O)N1CCN(c2nc3cc(Cl)ccc3n2Cc2ccccc2)CC1 [Compound 18] | – | 390 | – |
| – | 95.6 | 82 | 92.2 | FC(F)(F)c1ccc2c(c1)nc(N1CCNCC1)n2Cc1ccccc1 [Compound 14c] | – | 150 | – |
| – | 42.1 | 63 | 74.4 | Cl.Clc1ccc2c(c1)nc(N1CCNCC1)n2Cc1ccccc1 [Compound 3] | – | 9 | AUC [9]: 377 µM·h; Cmax [9]: 20.6 µM; half-life [10]: 1.98 h; PAMPA (%FA) [11]: 99 %FA; solubility (Solubility at pH 6.8): 770 µM; solubility at 20 h ([7]; pH 2, simulated gastric fluid): 150 µM; solubility at 20 h ([7]; pH 6.5, aqueous buffer): 140 µM; AUC [12]: 86 µM·h; Cmax [12]: 5.2 µM |
| 5260 | – | – | – | O=S(=O)(c1ccc(Cl)cc1)N1CCN(c2nc3cc(Cl)ccc3n2Cc2ccccc2)CC1 [Compound 25] | completely inactive | – | – |
| – | 66.1 | 72.5 | 76.3 | Cl.Clc1ccc2c(nc(N3CCNCC3)n2Cc2ccccc2)c1Cl [Compound 42a] | – | 590 | fold more cytotoxic than 3 [13]: ~4 fold |
| 600 | – | – | – | Cc1ccc(Cn2c(N3CCC(C(=O)NCc4cccs4)CC3)nc3ccccc32)cc1 [Compound 26, 1-(1-(4-methylbenzyl)-1H-benzo[d]imidazol-2-yl)-N-(thiophen-2-ylmethyl)piperidine-4-carboxamide] | weakly active | – | solubility at 20 h ([7]; pH 6.5, aqueous buffer): < 5 µM |
| – | 92.9 | 97.6 | 91.8 | Clc1ccc2c(c1)nc(C1CCNCC1)n2Cc1ccccc1 [Compound 46a, 1-Benzyl-5-chloro-2-(piperidin-4-yl)-1H-benzo[d]imidazole] | – | 460 | IC50 (P. falciparum NF54 [1]; [19]): 37.9 nM |
| > 10000 | – | – | – | c1ccc2c(c1)nc(N1CCNCC1)n2Cc1ccncc1 [Compound 14i] | inactive | – | – |
| – | – | – | – | Cl.Cn1c(N2CCNCC2)nc2ccccc21 [Compound 60, 1-methyl-2-(piperazin-1-yl)-1H-benzo[d]imidazole hydrochloride] | inactive | – | IC50 (P. falciparum NF54 [1]; Plasmodium falciparum, NF54, read-out: IC50 PfNF54): > 10000 nM |
| – | – | – | – | CS(=O)(=O)c1ccc2c(c1)nc(C1CCNCC1)n2Cc1ccccc1.Cl [Compound 46e] | inactive | – | – |
| – | 39.9 | 76 | 80.9 | NC1CCN(c2nc3cc(Cl)ccc3n2Cc2ccccc2)CC1 [Compound 28] | – | 70 | – |
| – | – | – | – | CC[C@H]1CN2CCc3cc(OC)c(OC)cc3[C@@H]2C[C@@H]1C[C@H]1NCCc2cc(OC)c(OC)cc21 [Emetine] | – | – | IC50 [14]: 95 nM |
| > 1000 | – | – | – | O=C1CN(c2nc3cc(Cl)ccc3n2Cc2ccccc2)CCN1 [Compound 17] | – | 2300 | – |
| 9510 | – | – | – | O=C(NCCCNc1nc2ccccc2n1Cc1ccccc1)c1cc(Cl)cc(Cl)c1 [Compound 21] | completely inactive | – | solubility at 20 h ([7]; pH 2, simulated gastric fluid): 10 µM (≈ 4.53 µg/mL) |
| – | – | – | – | C[C@H]1[C@H](OC(=O)CCC(=O)O)O[C@@H]2O[C@@]3(C)CC[C@H]4[C@H](C)CC[C@@H]1[C@@]24OO3 [Artesunate] | – | – | IC50 (P. falciparum NF54 [5]): 4 nM; IC50 (P. falciparum K1 [6]): 3 nM |
| > 1000 | – | – | – | Clc1ccc2c(c1)nc(N1CCOCC1)n2Cc1ccccc1 [Compound 16a, 4-(1-Benzyl-5-chloro-1H benzo[d]imidazol-2-yl)morpholine] | – | – | – |
| > 10000 | – | – | – | Cc1ccc(C(=O)N2CCN(c3nc4ccccc4n3C)CC2)cc1.Cl [Compound 22] | completely inactive | – | – |
| – | 93.8 | 91.6 | 97.4 | Clc1ccc2c(nc(N3CCNCC3)n2Cc2ccccc2)c1Br [Compound 42k] | – | – | fold more cytotoxic than 3 [13]: ~4 fold |
| – | – | – | – | c1ccc(Cn2c(N3CCNCC3)nc3ccccc32)cc1 [Compound 1, Lerisetron, reference compound] | – | 320 | In vitro metabolic stability in liver microsomes, human [15]: 26.6 µL/min/mg; In vitro metabolic stability in liver microsomes, mouse [16]: 29 µL/min/mg; PAMPA (%FA) [11]: 99 %FA; solubility (Solubility at pH 6.8): > 1000 µM; IC50 (P. falciparum NF54 [17]): 810 nM |
| > 10000 | – | – | – | O=C(O)CN1CCN(c2nc3cc(Cl)ccc3n2Cc2ccccc2)CC1 [Compound 20] | inactive | – | solubility at 20 h ([7]; pH 6.5, aqueous buffer): 200 µM (≈ 77 µg/mL) |
| 9770 | – | – | – | Cl.c1ccc(Cn2c(N3CCNCC3)nc3ccccc32)nc1 [Compound 59] | inactive | – | – |
| – | 97.7 | 97.4 | 99.3 | Brc1ccc2c(c1)nc(C1CCNCC1)n2Cc1ccccc1 [Compound 46b] | – | – | – |

| Compound | IC50 (P. falciparum NF54 [1]; [18]) [nM] | remaining at 0.5 h, 0.1 μM [2] [%] | remaining at 0.5 h, 0.1 μM [3] [%] | remaining at 0.5 h, 0.1 μM [4] [%] | in vitro antiplasmodium activity (in words) (P. falciparum NF54 [1]) | IC50 (hERG channel) [nM] | also measured |
| --- | --- | --- | --- | --- | --- | --- | --- |
| N#CCN1CCN(c2nc3cc(Cl)ccc3n2Cc2ccccc2)CC1 [Compound 19] | 306 | 1.2 | 2 | 8.6 | – | 180 | solubility at 20 h ([7]; pH 2, simulated gastric fluid): > 150 µM; solubility at 20 h ([7]; pH 6.5, aqueous buffer): < 5 µM; IC50 (P. falciparum K1 [8]): 454 nM |
| NCCNc1nc2cc(Cl)ccc2n1Cc1ccccc1 [Compound 33, N^1-(1-benzyl-5-chloro-1H-benzo[d]imidazol-2-yl)ethane-1,2-diamine] | – | 88 | 71.2 | 98.9 | – | 2200 | hERG safety window (hERG channel; hERG versus antiplasmodium activity): 10 fold |
